Measured values reported in ChEMBL document CHEMBL1146183, “Replacement of the N-terminal tyrosine residue in opioid peptides with 3-(2,6-dimethyl-4-carbamoylphenyl)propanoic acid (Dcp) results in novel opioid antagonists” (J Med Chem, 2006).

What was measured:
Mu-type opioid receptor = Mu-type opioid receptor (Rattus norvegicus, UniProt P33535); experiment: Displacement of [3H]DAMGO from mu opioid receptor in rat brain membrane; format: cell membranes
[1] = molecular target: Delta-type opioid receptor (Rattus norvegicus, UniProt P33533); experiment: Displacement of [3H]DSLET from delta opioid receptor in rat brain membrane; format: cell membranes
Sequence of Delta-type opioid receptor (P33533 whole entry): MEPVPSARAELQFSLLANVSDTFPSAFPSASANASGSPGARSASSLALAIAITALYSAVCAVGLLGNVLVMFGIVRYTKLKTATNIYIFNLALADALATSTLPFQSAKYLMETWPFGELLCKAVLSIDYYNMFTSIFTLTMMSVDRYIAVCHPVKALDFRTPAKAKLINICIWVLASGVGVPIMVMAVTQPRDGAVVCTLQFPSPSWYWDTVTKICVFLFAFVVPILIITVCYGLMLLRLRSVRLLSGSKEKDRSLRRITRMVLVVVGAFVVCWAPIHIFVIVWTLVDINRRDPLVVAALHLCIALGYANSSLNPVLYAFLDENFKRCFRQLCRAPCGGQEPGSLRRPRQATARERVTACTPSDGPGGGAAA

[2] = molecular target: Kappa-type opioid receptor (Cavia porcellus, UniProt P41144); experiment: Displacement of [3H]U-69593 from kappa opioid receptor in guinea pig brain membrane; format: cell membranes
Sequence of Kappa-type opioid receptor (P41144 whole entry): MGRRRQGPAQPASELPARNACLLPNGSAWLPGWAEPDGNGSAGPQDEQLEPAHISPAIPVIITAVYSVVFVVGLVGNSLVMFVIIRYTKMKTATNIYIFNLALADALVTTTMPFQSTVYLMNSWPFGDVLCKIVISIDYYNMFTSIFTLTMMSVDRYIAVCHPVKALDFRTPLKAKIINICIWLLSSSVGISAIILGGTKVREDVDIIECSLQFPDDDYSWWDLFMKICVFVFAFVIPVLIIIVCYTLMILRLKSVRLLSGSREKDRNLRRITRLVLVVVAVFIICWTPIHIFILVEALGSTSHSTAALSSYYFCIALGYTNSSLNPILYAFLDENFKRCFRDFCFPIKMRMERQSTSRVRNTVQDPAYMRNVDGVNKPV

[3] = Selectivity for rat mu opioid receptor over guinea pig kappa opioid receptor
[4] = molecular target: Opioid receptors; mu & delta (Rattus norvegicus) (UniProt P33533+P33535); experiment: Selectivity for mu opioid receptor over delta receptor; format: protein assay
Sequence of Opioid receptors; mu & delta (Rattus norvegicus) (P33533 whole entry, looked up): as the sequence (P33533 whole entry) above
Sequence of Opioid receptors; mu & delta (Rattus norvegicus) (P33535 whole entry, looked up): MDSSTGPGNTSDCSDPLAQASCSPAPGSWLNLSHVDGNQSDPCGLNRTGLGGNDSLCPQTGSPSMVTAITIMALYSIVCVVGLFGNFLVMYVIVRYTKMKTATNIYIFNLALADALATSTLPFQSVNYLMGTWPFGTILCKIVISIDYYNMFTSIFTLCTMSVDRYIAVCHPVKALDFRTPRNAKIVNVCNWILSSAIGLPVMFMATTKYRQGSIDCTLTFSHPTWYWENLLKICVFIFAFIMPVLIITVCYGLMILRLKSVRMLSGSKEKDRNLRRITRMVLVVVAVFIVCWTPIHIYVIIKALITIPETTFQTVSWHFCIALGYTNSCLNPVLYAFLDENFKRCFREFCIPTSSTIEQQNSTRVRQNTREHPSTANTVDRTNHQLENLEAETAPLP

[5] = molecular target: Mu-type opioid receptor (Cavia porcellus) (UniProt P97266); experiment: Activity at mu opioid receptor assessed as antagonizing effect against TAPP by GPI assay; format: functional
Sequence of Mu-type opioid receptor (Cavia porcellus) (P97266 whole entry): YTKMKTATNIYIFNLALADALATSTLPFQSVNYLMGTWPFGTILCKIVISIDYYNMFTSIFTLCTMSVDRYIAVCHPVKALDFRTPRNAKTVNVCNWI
How it was run: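 Antagonism of the µ agonist TAPP measured in guinea pig ileum (GPI) preparation; Ke determined, reported as mean of three to six determinations.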

[6] = molecular target: Kappa-type opioid receptor (Cavia porcellus) (UniProt P41144); experiment: Activity at kappa opioid receptor assessed as antagonizing effect against U50,488 by GPI assay; format: functional
Sequence of Kappa-type opioid receptor (Cavia porcellus) (P41144 whole entry): as the sequence (P41144 whole entry) above
How it was run: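 Antagonism of the κ agonist U50,488 measured in guinea pig ileum (GPI) preparation; Ke determined, reported as mean of three to six determinations.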

[7] = molecular target: Delta-type opioid receptor (Mus musculus) (UniProt P32300); experiment: Activity at delta opioid receptor assessed as antagonizing effect against DPDPE by MVD assay; format: functional
Sequence of Delta-type opioid receptor (Mus musculus) (P32300 whole entry): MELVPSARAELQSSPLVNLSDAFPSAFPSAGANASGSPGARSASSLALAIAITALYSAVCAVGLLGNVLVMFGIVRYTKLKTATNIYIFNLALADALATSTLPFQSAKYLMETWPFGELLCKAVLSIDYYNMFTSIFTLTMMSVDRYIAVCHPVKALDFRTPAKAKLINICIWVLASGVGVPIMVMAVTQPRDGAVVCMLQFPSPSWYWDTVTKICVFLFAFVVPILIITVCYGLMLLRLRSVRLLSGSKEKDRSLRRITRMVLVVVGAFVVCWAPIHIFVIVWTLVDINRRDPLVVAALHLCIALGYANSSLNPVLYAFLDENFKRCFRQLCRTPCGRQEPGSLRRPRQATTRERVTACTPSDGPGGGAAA
How it was run: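 Antagonism at δ receptors measured in mouse vas deferens (MVD) preparation; Ke determined, reported as mean of three to six determinations.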

[8] = molecular target: Opioid receptor (mu and kappa) (Cavia porcellus) (UniProt P41144+P97266); experiment: Ratio of Ke for mu opioid receptor to Ke for kappa opioid receptor; format: protein assay
Sequence of Opioid receptor (mu and kappa) (Cavia porcellus) (P41144 whole entry, looked up): as the sequence (P41144 whole entry) above
Sequence of Opioid receptor (mu and kappa) (Cavia porcellus) (P97266 whole entry, looked up): as the sequence (P97266 whole entry) above

[9] = Ratio of Ke for guinea pig mu opioid receptor to Ke for mouse delta opioid receptor

Sequence of Mu-type opioid receptor (P33535 whole entry): as the sequence (P33535 whole entry, looked up) above

| SMILES | Ki (Mu-type opioid receptor) [nM] | Ki [1] [nM] | Ki [2] [nM] | Ratio Ki [3] | Ratio Ki [4] | Ke [5] [nM] | Ke [6] [nM] | Ke [7] [nM] | Ratio Ke [8] | Ratio Ke [9] |
| --- | --- | --- | --- | --- | --- | --- | --- | --- | --- | --- |
| CC[C@H](C)[C@H](NC(=O)[C@H](CCCNC(=N)N)NC(=O)[C@H](CCCNC(=N)N)NC(=O)[C@H](CC(C)C)NC(=O)[C@H](Cc1ccccc1)NC(=O)CNC(=O)CNC(=O)CCc1c(C)cc(C(N)=O)cc1C)C(=O)N[C@@H](CCCNC(=N)N)C(=O)N1CCC[C@H]1C(=O)N[C@@H](CCCCN)C(N)=O | 44.9 | 129 | 32 |  |  |  |  |  |  |  |
| Cc1cc(C(N)=O)cc(C)c1CCC(=O)NC1CSSCC(C(N)=O)NC(=O)[C@H](Cc2ccc([N+](=O)[O-])cc2)NC(=O)CNC1=O (stereo in doubt) | 2.84 | 25.8 | 980 | 345 | 9 | 3.92 | 74.1 | 176 | 19 | 45 |
| Cc1cc(O)cc(C)c1CCC(=O)NC1CSSCC(C(N)=O)NC(=O)[C@H](Cc2ccc([N+](=O)[O-])cc2)NC(=O)CNC1=O (stereo in doubt) | 4.79 | 11.6 | 299 | 62 | 2 | 3.68 | 22.6 | 63.3 | 6 | 17 |
